The values that follow come from ChEMBL document CHEMBL4130397, “Tulongicin, an Antibacterial Tri-Indole Alkaloid from a Deep-Water Topsentia sp. Sponge” (J Nat Prod, 2017).

≈ marks a conversion by molar mass, not a printed value.

As a reminder, the MIC is the lowest concentration that inhibits growth of the organism. The term IC50 denotes the concentration needed to halve the response being measured.

The test system of one test is Staphylococcus aureus. As to the kind of experiment: Antibacterial activity against Staphylococcus aureus ATCC 29213 by CLSI method. Format: functional. In outline: (§1)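 Broth MIC per CLSI guidelines against ATCC strains; each compound tested in duplicate in at least two independent experiments; top concentration tested 100 μg/mL.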
In test [1] the test system is Human immunodeficiency virus 1. Put plainly: Antiviral activity against ENV pseudotyped CXCR4-tropic HIV1 HxB2 infected in human TZM-bl cells after 24 hrs by luciferase reporter gene assay. It is filed as functional, organism-based. Conditions: Human immunodeficiency virus 1, M:B_HXB2R.
Another test has as its system HCT-116. As to the kind of experiment: Cytotoxicity against human HCT116 cells. Format: cell-based.
The test system of another test is BSC-1. Put plainly: Cytotoxicity against African green monkey BSC1 cells. The following applies: Chlorocebus aethiops. It is filed as cell-based.
Another test has as its system Escherichia coli. As to the kind of experiment: Antibacterial activity against Escherichia coli ATCC 25922 by CLSI method. It is filed as functional. An outline of the steps:
as §1

Test [2] has as its system Human immunodeficiency virus 1. Put plainly: Antiviral activity against ENV pseudotyped CCR5-tropic HIV1 isolate YU2 infected in human TZM-bl cells after 24 hrs by luciferase reporter gene assay. Format: functional, organism-based. Conditions: Human immunodeficiency virus 1, isolate YU2, TZM-bl. Background: A reporter such as luciferase makes a cellular process visible.

For the molecule `O[C@H](C1=NC[C@H](c2c[nH]c3cc(Br)ccc23)N1)c1c[nH]c2cc(Br)ccc12`, the figures for the MIC against Staphylococcus aureus and with Escherichia coli were 3.7 µg/mL (≈ 7.58 µM) and 100 µg/mL (≈ 205 µM), respectively. Further, the IC50 in test [1] came out at 4.5 µM; with HCT-116, 16 µM; in the test on BSC-1 it was 93 µM; in test [2], 3.5 µM.
Regarding `Cc1onc(-c2ccccc2)c1C(=O)N[C@@H]1C(=O)N2[C@@H]1SC(C)(C)[C@@H]2C(=O)O` [OXACILLIN], in the test with Staphylococcus aureus, the MIC worked out at 0.25 µg/mL (≈ 0.623 µM).
Take `O=C(C1=NC[C@H](c2c[nH]c3cc(Br)ccc23)N1)c1c[nH]c2cc(Br)ccc12`: the MIC in the test with Staphylococcus aureus was 1.1 µg/mL (≈ 2.26 µM); against Escherichia coli, above 100 µg/mL. The 50% inhibitory concentration (IC50) was found to be 12 µM in test [1], 27 µM with HCT-116, 31 µM in the test with BSC-1 and 9.5 µM in test [2].
Regarding GENTAMICIN, 1 µg/mL was the least that counted as inhibitory against Escherichia coli (MIC).
On to `Brc1ccc2c(C(C3=NC[C@H](c4c[nH]c5cc(Br)ccc45)N3)c3c[nH]c4cc(Br)ccc34)c[nH]c2c1`, for which the MIC against Staphylococcus aureus is 1.2 µg/mL (≈ 1.8 µM); in the test with Escherichia coli, above 100 µg/mL. In addition, the IC50 in test [1] is 2.7 µM; with HCT-116, 10 µM; in the test with BSC-1, 46 µM; in test [2] it was 3.9 µM.
